From ChEMBL document CHEMBL1140448 (J Med Chem, 2005)

Legend:
Rattus norvegicus [1] = species: Rattus norvegicus; assay: Percent inhibition on GH release from rat pituitary cells; type: functional, Pituitary gland cell; parameters: concentration or dose not given beside the values
Procedure, shortened: (§1)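 Anterior pituitaries from female Wistar rats (180-200 g) dispersed with dispase. Cells seeded at (0.5-5) × 10^5 per well in MEM with 10% FCS and attached at least 3 days. Then 4 h incubation with or without analogue plus 10 nM GHRH, four dishes per group. Rat GH and PRL measured by commercial assay; response given as % change versus untreated control dishes.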

Rattus norvegicus [2] = species: Rattus norvegicus; assay: Percent inhibition on PRL release from rat pituitary cells; type: functional, Pituitary gland cell; parameters: concentration or dose not given beside the values; procedure, shortened: as §1
[3] = molecular target: Somatostatin receptor type 2 (Homo sapiens, UniProt P30874); assay: Inhibitory concentration against human somatostatin receptor type 2 in CC531 cells; type: cell-based
Sequence of Somatostatin receptor type 2 (P30874 whole entry): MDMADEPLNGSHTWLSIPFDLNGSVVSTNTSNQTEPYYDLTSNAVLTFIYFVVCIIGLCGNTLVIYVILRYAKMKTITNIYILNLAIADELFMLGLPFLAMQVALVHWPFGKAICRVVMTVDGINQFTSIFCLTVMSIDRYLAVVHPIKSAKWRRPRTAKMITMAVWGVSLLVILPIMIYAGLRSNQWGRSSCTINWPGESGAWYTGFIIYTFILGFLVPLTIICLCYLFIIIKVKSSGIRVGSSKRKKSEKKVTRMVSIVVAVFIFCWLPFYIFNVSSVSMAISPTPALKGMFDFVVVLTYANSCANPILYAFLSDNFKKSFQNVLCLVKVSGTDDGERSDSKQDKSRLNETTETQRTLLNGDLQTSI
Procedure, shortened: (§2)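 Competitive binding on membranes (25-50 µg protein) from stably transfected cells expressing one human sst subtype: CC531 for sst2, CHO-K1 for sst3 and sst5. Stopped with ice-cold Hepes buffer pH 7.6 and centrifuged; washed pellet γ-counted. Nonspecific binding taken with 1 µM unlabeled SRIF analogue.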

[4] = molecular target: Somatostatin receptor type 3 (Homo sapiens, UniProt P32745); assay: Inhibitory concentration against human somatostatin receptor type 3 in CHO-K1 cells; type: cell-based; procedure, shortened: as §2
Sequence of Somatostatin receptor type 3 (P32745 whole entry): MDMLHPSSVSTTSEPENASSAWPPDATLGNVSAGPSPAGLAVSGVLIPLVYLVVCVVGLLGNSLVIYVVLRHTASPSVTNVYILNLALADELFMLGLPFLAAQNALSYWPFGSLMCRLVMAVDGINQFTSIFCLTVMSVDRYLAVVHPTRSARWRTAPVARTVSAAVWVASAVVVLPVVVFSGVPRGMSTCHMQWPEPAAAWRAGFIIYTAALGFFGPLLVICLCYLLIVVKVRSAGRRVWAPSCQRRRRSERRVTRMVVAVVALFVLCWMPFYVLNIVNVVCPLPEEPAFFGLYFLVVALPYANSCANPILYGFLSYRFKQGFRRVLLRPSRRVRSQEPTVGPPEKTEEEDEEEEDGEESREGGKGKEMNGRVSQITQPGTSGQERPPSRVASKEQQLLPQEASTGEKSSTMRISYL

[5] = molecular target: Somatostatin receptor type 5 (Homo sapiens, UniProt P35346); assay: Inhibitory concentration against human somatostatin receptor type 5 in CHO-K1 cells; type: cell-based; procedure, shortened: as §2
Sequence of Somatostatin receptor type 5 (P35346 whole entry): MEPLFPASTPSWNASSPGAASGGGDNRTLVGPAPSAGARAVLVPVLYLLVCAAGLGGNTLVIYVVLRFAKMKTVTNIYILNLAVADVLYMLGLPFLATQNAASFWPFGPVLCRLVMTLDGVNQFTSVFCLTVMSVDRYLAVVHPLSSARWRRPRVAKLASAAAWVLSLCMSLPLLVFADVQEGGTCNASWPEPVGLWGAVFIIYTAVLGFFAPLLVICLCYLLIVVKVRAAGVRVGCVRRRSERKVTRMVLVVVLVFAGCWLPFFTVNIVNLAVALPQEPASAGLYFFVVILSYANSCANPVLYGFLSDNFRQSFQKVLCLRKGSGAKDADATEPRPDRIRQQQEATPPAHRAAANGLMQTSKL

Rattus norvegicus [6] = species: Rattus norvegicus; assay: Inhibitory concentration on GH release from rat pituitary cells; type: functional, cell-based; conditions: Pituitary gland cell; procedure, shortened: as §1
Rattus norvegicus [7] = species: Rattus norvegicus; assay: Inhibitory concentration on PRL release from rat pituitary cells; type: functional, cell-based; conditions: Pituitary gland cell; procedure, shortened: as §1

Row | Structure (SMILES) | Inhibition (Rattus norvegicus [1]) [%] | Inhibition (Rattus norvegicus [2]) [%] | IC50 [3] [nM] | IC50 [4] [nM] | IC50 [5] [nM] | IC50 (Rattus norvegicus [6]) [nM] | IC50 (Rattus norvegicus [7]) [nM]
1 | CC(C)[C@@H]1NC(=O)[C@H](CCCCN)NC(=O)[C@@H](Cc2c[nH]c3ccccc23)NC(=O)[C@H](Cc2ccc(O)c(I)c2)NC(=O)[C@@H](NC(=O)[C@H](N)Cc2ccc(N)cc2)CSSC[C@@H](C(=O)N[C@H](C(N)=O)[C@@H](C)O)NC1=O [listing 1 of 2 here] | 12 | 14 | – | – | – | – | –
2 | CC(C)[C@@H]1NC(=O)[C@H](CCCCN)NC(=O)[C@@H](Cc2c[nH]c3ccccc23)NC(=O)[C@H](Cc2ccc(O)c(I)c2)NC(=O)[C@@H](NC(=O)[C@H](N)Cc2ccc(N)c(I)c2)CSSC[C@@H](C(=O)N[C@H](C(N)=O)[C@@H](C)O)NC1=O [listing 1 of 2 here] | 58 | 29 | – | – | – | – | –
3 | CC(C)[C@@H]1NC(=O)[C@H](CCCCN)NC(=O)[C@@H](Cc2c[nH]c3ccccc23)NC(=O)[C@H](Cc2ccc(O)cc2)NC(=O)[C@@H](NC(=O)[C@H](N)Cc2ccc(N)cc2)CSSC[C@@H](C(=O)N[C@@H](CC(=O)O)C(N)=O)NC1=O [listing 1 of 2 here] | 41 | -9 | – | – | – | – | –
4 | CC(C)[C@@H]1NC(=O)[C@H](CCCCN)NC(=O)[C@@H](Cc2c[nH]c3ccccc23)NC(=O)[C@H](Cc2ccc(O)c(I)c2)NC(=O)[C@@H](NC(=O)[C@H](N)Cc2ccc(N)c(I)c2)CSSC[C@@H](C(=O)N[C@@H](CC(=O)O)C(N)=O)NC1=O [listing 1 of 2 here] | 55 | 15 | – | – | – | – | –
5 | CC(C)[C@@H]1NC(=O)[C@H](CCCCN)NC(=O)[C@@H](Cc2c[nH]c3ccccc23)NC(=O)[C@H](Cc2ccc(O)cc2)NC(=O)[C@@H](NC(=O)[C@H](N)Cc2ccc(N)cc2)CSSC[C@@H](C(=O)N[C@@H](CC(=O)O)C(N)=O)NC1=O [listing 2 of 2 here] | – | – | 11 | > 1000 | 54 | 14.8 | 26
6 | CC(C)[C@@H]1NC(=O)[C@H](CCCCN)NC(=O)[C@@H](Cc2c[nH]c3ccccc23)NC(=O)[C@H](Cc2ccc(O)cc2)NC(=O)[C@@H](NC(=O)[C@H](N)Cc2ccc(N)cc2)CSSC[C@@H](C(=O)N[C@@H](C(N)=O)[C@H](C)O)NC1=O [listing 1 of 2 here] | – | – | 17 | > 1000 | – | – | –
7 | CC(C)[C@@H]1NC(=O)[C@H](CCCCN)NC(=O)[C@@H](Cc2c[nH]c3ccccc23)NC(=O)[C@H](Cc2ccc(O)c(I)c2)NC(=O)[C@@H](NC(=O)[C@H](N)Cc2ccc(N)c(I)c2)CSSC[C@@H](C(=O)N[C@@H](CC(=O)O)C(N)=O)NC1=O [listing 2 of 2 here] | – | – | 1.9 | > 1000 | 2.9 | – | –
8 | CC(C)[C@@H]1NC(=O)[C@H](CCCCN)NC(=O)[C@@H](Cc2c[nH]c3ccccc23)NC(=O)[C@H](Cc2ccc(O)cc2)NC(=O)[C@@H](NC(=O)[C@H](N)Cc2ccc(N)c(I)c2)CSSC[C@@H](C(=O)N[C@H](C(N)=O)[C@@H](C)O)NC1=O [listing 1 of 2 here] | – | – | 1.4 | > 1000 | – | 0.1 | 0.1
9 | CC(C)[C@@H]1NC(=O)[C@H](CCCCN)NC(=O)[C@@H](Cc2c[nH]c3ccccc23)NC(=O)[C@H](Cc2ccc(O)cc2)NC(=O)[C@@H](NC(=O)[C@H](N)Cc2ccc(N)c(I)c2)CSSC[C@@H](C(=O)N[C@@H](CC(=O)O)C(N)=O)NC1=O [listing 1 of 2 here] | – | – | 12 | > 1000 | 74 | – | –
10 | CC(C)[C@@H]1NC(=O)[C@H](CCCCN)NC(=O)[C@@H](Cc2c[nH]c3ccccc23)NC(=O)[C@H](Cc2ccc(O)cc2)NC(=O)[C@@H](NC(=O)[C@H](N)Cc2ccc(N)cc2)CSSC[C@@H](C(=O)N[C@H](C(N)=O)[C@@H](C)O)NC1=O [listing 1 of 2 here] | 47 | 20 | – | – | – | – | –
11 | CC(C)[C@@H]1NC(=O)[C@H](CCCCN)NC(=O)[C@@H](Cc2c[nH]c3ccccc23)NC(=O)[C@H](Cc2ccc(O)cc2)NC(=O)[C@@H](NC(=O)[C@H](N)Cc2ccc(N)cc2)CSSC[C@@H](C(=O)N[C@@H](C(N)=O)[C@H](C)O)NC1=O [listing 2 of 2 here] | -11 | 8 | – | – | – | – | –
12 | CC(C)[C@@H]1NC(=O)[C@H](CCCCN)NC(=O)[C@@H](Cc2c[nH]c3ccccc23)NC(=O)[C@H](Cc2ccc(O)cc2)NC(=O)[C@@H](NC(=O)[C@H](N)Cc2ccccc2)CSSC[C@@H](C(=O)N[C@@H](CC(=O)O)C(N)=O)NC1=O | – | – | 18.6 | > 1000 | – | 1.1 | –
13 | CC(C)[C@@H]1NC(=O)[C@H](CCCCN)NC(=O)[C@@H](Cc2c[nH]c3ccccc23)NC(=O)[C@H](Cc2ccc(O)cc2)NC(=O)[C@@H](NC(=O)[C@H](N)Cc2ccc(N)cc2)CSSC[C@@H](C(=O)N[C@H](CC(=O)O)C(N)=O)NC1=O [listing 1 of 2 here] | – | – | 1.1 | > 1000 | 30 | – | > 100
14 | CC(C)[C@@H]1NC(=O)[C@H](CCCCN)NC(=O)[C@@H](Cc2c[nH]c3ccccc23)NC(=O)[C@H](Cc2ccc(O)cc2)NC(=O)[C@@H](NC(=O)[C@H](N)Cc2ccc(N)cc2)CSSC[C@@H](C(=O)N[C@H](C(N)=O)[C@@H](C)O)NC1=O [listing 2 of 2 here] | – | – | 1.6 | > 1000 | – | 0.08 | 2.2
15 | CC(C)[C@@H]1NC(=O)[C@H](CCCCN)NC(=O)[C@@H](Cc2c[nH]c3ccccc23)NC(=O)[C@H](Cc2ccc(O)c(I)c2)NC(=O)[C@@H](NC(=O)[C@H](N)Cc2ccc(N)c(I)c2)CSSC[C@@H](C(=O)N[C@H](C(N)=O)[C@@H](C)O)NC1=O [listing 2 of 2 here] | – | – | 0.63 | > 1000 | – | 0.15 | 0.23
16 | C[C@H](N)C(=O)NCC(=O)N[C@H]1CSSC[C@@H](C(=O)O)NC(=O)[C@H](CO)NC(=O)[C@H]([C@@H](C)O)NC(=O)[C@H](Cc2ccccc2)NC(=O)[C@H]([C@@H](C)O)NC(=O)[C@H](CCCCN)NC(=O)[C@H](Cc2c[nH]c3ccccc23)NC(=O)[C@H](Cc2ccccc2)NC(=O)[C@H](Cc2ccccc2)NC(=O)[C@H](CC(N)=O)NC(=O)[C@H](CCCCN)NC1=O [SOMATOSTATIN] | 66 | 30 | – | – | – | 0.1 | 0.2
17 | CC(C)[C@@H]1NC(=O)[C@H](CCCCN)NC(=O)[C@@H](Cc2c[nH]c3ccccc23)NC(=O)[C@H](Cc2ccc(O)cc2)NC(=O)[C@@H](NC(=O)[C@H](N)Cc2ccc(N)c(I)c2)CSSC[C@@H](C(=O)N[C@@H](CC(=O)O)C(N)=O)NC1=O [listing 2 of 2 here] | 17 | 12 | – | – | – | – | –
18 | CC(C)[C@@H]1NC(=O)[C@H](CCCCN)NC(=O)[C@@H](Cc2c[nH]c3ccccc23)NC(=O)[C@H](Cc2ccc(O)c(I)c2)NC(=O)[C@@H](NC(=O)[C@H](N)Cc2ccc(N)cc2)CSSC[C@@H](C(=O)N[C@H](C(N)=O)[C@@H](C)O)NC1=O [listing 2 of 2 here] | – | – | 6.2 | > 1000 | – | – | –
19 | CC(C)[C@@H]1NC(=O)[C@H](CCCCN)NC(=O)[C@@H](Cc2c[nH]c3ccccc23)NC(=O)[C@H](Cc2ccc(O)cc2)NC(=O)[C@@H](NC(=O)[C@H](N)Cc2ccc(N)cc2)CSSC[C@@H](C(=O)N[C@H](CC(=O)O)C(N)=O)NC1=O [listing 2 of 2 here] | 18 | 11 | – | – | – | – | –
20 | CC(C)[C@@H]1NC(=O)[C@H](CCCCN)NC(=O)[C@@H](Cc2c[nH]c3ccccc23)NC(=O)[C@H](Cc2ccc(O)cc2)NC(=O)[C@@H](NC(=O)[C@H](N)Cc2ccc(N)c(I)c2)CSSC[C@@H](C(=O)N[C@H](C(N)=O)[C@@H](C)O)NC1=O [listing 2 of 2 here] | 60 | 35 | – | – | – | – | –
